The text below walks through data of ChEMBL document CHEMBL1137770, “Biological activity of endomorphin and [Dmt1]endomorphin analogs with six-membered proline surrogates in position 2” (Bioorg Med Chem, 2009).

Data set [1] concerns Mus musculus. Description: Antinociceptive activity in icv dosed Swiss albino CD1 mouse assessed as inhibition of paw licking by hot plate test. Format: functional, organism-based. The method, boiled down: (§1)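 Male Swiss albino CD1 mice (20-22 g), peptide given i.c.v. into left ventricle in 0.9% NaCl. Placed on 55±0.5 °C hot plate 5 min post-injection; latency to paw licking (also rearing, jumping) versus saline-injected controls; cut-off 240 s. Dose-response curves; mean ± SEM, 10 mice per group.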
(In general: Hot-plate and tail-flick tests time the reaction to a heat stimulus.)

Data set [2] concerns the target Delta-type opioid receptor (Rattus norvegicus, UniProt P33533). Nature of the data set: Displacement of [3H][Ile5,6]deltorphin-2 from delta opioid receptor in Wistar rat brain membrane. Type of data set: cell membranes.
The target in data set [3] is T1, Mu-type opioid receptor (Homo sapiens, UniProt P35372). Nature of the data set: Binding affinity to recombinant OPRM1 receptor immobilized on biosensor assessed as association rate constant by BIAcore X system. The method, boiled down: (§2)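 Surface plasmon resonance at 37 °C: recombinant OPRM1 protein immobilised on CM5 chip by amine coupling (10 µg/ml in 10 mM sodium acetate, pH 5.0). Peptides at about 0.4 mM in HBS (10 mM HEPES, 150 mM NaCl, 3 mM EDTA, 0.005% P20, pH 7.4) injected 30 s at 20 µl/min; association/dissociation RU fitted for ka and kd.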
(In general: SPR reads the build-up and loss of mass on a sensor chip optically.)

In data set [4] the test system is Mus musculus. Description: Antinociceptive activity in icv dosed Swiss albino CD1 mouse assessed as inhibition of paw licking by hot plate test in presence of MOR antagonist beta-funaltrexamine. Format: functional, organism-based. The method, boiled down:
(§3)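 CD1 male mice given peptide i.c.v. in 0.9% NaCl with MOR antagonist β-funaltrexamine (1 µg). Hot plate at 55±0.5 °C, 240 s cut-off; latencies to paw licking, rearing and jumping versus controls. Mean ± SEM of 10 mice per group; two-way ANOVA followed by Student-Newman-Keuls test.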

In data set [5] the test system is Mus musculus. Nature of the data set: Antinociceptive activity in Swiss albino CD1 mouse assessed as duration of inhibition of jumping at 0.1 ng, icv by hot plate test. Format: functional. The method, boiled down: (§4)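 Male Swiss albino CD1 mice (20-22 g), i.c.v. injection into left ventricle in 0.9% NaCl. Hot plate at 55±0.5 °C; latencies to paw licking, rearing and jumping, cut-off 240 s; saline controls. Time-course readings at 5, 10, 20, 30, 45, 60, 90, 120, 150 and 180 min after dosing; duration of effect recorded.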

Data set [6] is described as follows: Stability in rat brain homogenates assessed as degradation half life. Type of data set: ADME, tissue-based. The settings on record: brain homogenate. The method, boiled down: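 Pooled rat brain homogenate (in 50 mM Tris-HCl pH 7.4, 10 mg protein/ml aliquot) incubated with 0.5 mM peptide stock at 37 °C for 0-60 min; stopped on ice with 1 M HCl, centrifuged. Remaining peptide peak area regressed as ln(A/A0) versus time for k; t1/2 = ln2/k. Three experiments in duplicate.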

The subject of data set [7] is Mus musculus. Description: Antinociceptive activity in icv dosed Swiss albino CD1 mouse assessed as inhibition of rearing by hot plate test in presence of MOR antagonist beta-funaltrexamine. Format: functional, organism-based. The method, boiled down:
as §3

The next data set is filed under the species Rattus norvegicus. Nature of the data set: Selectivity ratio of IC50 for delta opioid receptor to IC50 for mu opioid receptor in Wistar rat brain membrane. Format: cell membranes. The method, boiled down:
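Wistar rat brain crude membranes incubated 120 min at 25 °C with peptide and 0.5 nM [3H]DAMGO (MOR) or 0.5 nM [3H][Ile5,6]deltorphin-2 (DOR) in 50 mM Tris/HCl pH 7.4 with 5 mM MgCl2, 1 mM EDTA, 100 mM NaCl, bacitracin.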

Data set [8] concerns Mus musculus. Description: Antinociceptive activity in Swiss albino CD1 mouse assessed as duration of inhibition of rearing at 0.1 ng, icv by hot plate test. Type of data set: functional. The method, boiled down:
as §4

Data set [9] has as its system Mus musculus. Description: Antinociceptive activity in icv dosed Swiss albino CD1 mouse assessed as inhibition of jumping by hot plate test in presence of MOR antagonist beta-funaltrexamine. Type of data set: functional, organism-based. The method, boiled down:
as §3

Data set [10] deals with Mus musculus. Nature of the data set: Antinociceptive activity in Swiss albino CD1 mouse assessed as duration of inhibition of paw licking at 0.1 ng, icv by hot plate test. Format: functional. The method, boiled down: as §4
The target of data set [11] is T1, Mu-type opioid receptor. Nature of the data set: Binding affinity to recombinant OPRM1 receptor immobilized on biosensor assessed as dissociation rate constant by BIAcore X system. The method, boiled down:
as §2

Data set [12] relates to Mus musculus. Nature of the data set: Antinociceptive activity in Swiss albino CD1 mouse assessed as inhibition of paw licking at 3 ng, icv by hot plate test. Format: functional, organism-based. The method, boiled down: as §1
The target of data set [13] is Mu-type opioid receptor (Rattus norvegicus, UniProt P33535). Description: Displacement of [3H]DAMGO from mu opioid receptor in Wistar rat brain membrane. Type of data set: cell membranes. In general terms: Loss of bound radioactivity is the signal in a displacement assay; it reports binding, not function.
For data set [14], the system named is Mus musculus. Nature of the data set: Antinociceptive activity in iv dosed Swiss albino CD1 mouse assessed as inhibition of paw licking by hot plate test. Type of data set: functional, organism-based.
The subject of data set [15] is Mus musculus. Description: Antinociceptive activity in Swiss albino CD1 mouse assessed as duration of inhibition of paw licking at 3 ng, icv by hot plate test. Type of data set: functional. The method, boiled down: as §4
For data set [16], the system named is Mus musculus. Nature of the data set: Antinociceptive activity in Swiss albino CD1 mouse assessed as duration of inhibition of rearing at 3 ng, icv by hot plate test. Format: functional. The method, boiled down: as §4
Data set [17] has as its system Mus musculus. Description: Antinociceptive activity in Swiss albino CD1 mouse assessed as inhibition of paw licking at 100 ng, icv by hot plate test. Type of data set: functional, organism-based. The method, boiled down: as §1
The subject of data set [18] is Mus musculus. Nature of the data set: Antinociceptive activity in Swiss albino CD1 mouse assessed as duration of inhibition of jumping at 3 ng, icv by hot plate test. Format: functional. The method, boiled down: as §4

Activity calls are given as the source filed them. Square brackets hold non-standard residues; d marks the D form. Peptide text beside a SMILES is read from it. Inp = O=C(O)C1CCNCC1 A value given as a limit tells only on which side of the number the result lay.

T1 sequence (P35372 whole entry): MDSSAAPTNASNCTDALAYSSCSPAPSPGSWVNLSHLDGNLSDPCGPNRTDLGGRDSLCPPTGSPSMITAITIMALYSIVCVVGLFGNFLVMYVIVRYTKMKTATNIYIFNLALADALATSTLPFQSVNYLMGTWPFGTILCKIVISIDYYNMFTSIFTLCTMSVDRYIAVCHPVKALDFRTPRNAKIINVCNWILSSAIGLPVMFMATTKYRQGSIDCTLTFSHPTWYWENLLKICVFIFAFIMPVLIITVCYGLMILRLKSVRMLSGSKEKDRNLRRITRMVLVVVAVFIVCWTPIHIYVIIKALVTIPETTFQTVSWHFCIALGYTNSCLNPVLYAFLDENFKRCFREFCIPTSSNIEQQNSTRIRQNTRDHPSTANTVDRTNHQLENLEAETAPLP
Chain of Mu-type opioid receptor (Rattus norvegicus, UniProt P33535) (P33535 whole entry): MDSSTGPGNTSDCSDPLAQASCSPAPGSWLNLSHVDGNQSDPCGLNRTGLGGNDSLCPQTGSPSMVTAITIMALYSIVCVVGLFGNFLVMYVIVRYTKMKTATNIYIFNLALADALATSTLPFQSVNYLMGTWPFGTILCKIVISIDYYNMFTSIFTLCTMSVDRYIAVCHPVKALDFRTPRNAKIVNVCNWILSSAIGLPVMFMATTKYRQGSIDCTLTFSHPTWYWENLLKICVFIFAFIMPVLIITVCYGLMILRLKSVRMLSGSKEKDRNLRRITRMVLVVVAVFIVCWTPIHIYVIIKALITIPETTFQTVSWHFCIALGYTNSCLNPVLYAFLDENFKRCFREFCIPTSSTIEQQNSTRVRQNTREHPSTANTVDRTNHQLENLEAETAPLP
Chain of Delta-type opioid receptor (P33533 whole entry): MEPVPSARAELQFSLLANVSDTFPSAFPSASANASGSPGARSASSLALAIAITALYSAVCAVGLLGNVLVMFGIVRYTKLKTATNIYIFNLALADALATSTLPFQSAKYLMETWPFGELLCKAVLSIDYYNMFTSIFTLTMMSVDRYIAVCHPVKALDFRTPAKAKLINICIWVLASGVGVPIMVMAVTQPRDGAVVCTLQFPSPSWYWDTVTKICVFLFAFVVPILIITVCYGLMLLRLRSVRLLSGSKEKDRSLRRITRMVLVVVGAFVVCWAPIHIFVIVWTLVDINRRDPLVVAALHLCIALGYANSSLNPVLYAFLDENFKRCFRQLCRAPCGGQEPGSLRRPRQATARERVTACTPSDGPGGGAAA

What is called IC50 is the concentration that inhibits the measured activity by half. The half-life is the time in which the quantity being followed falls by half. On to `Cc1cc(O)cc(C)c1C[C@H](N)C(=O)N1CCC[C@@H](C(=O)N[C@@H](Cc2ccccc2)C(=O)N[C@@H](Cc2ccccc2)C(N)=O)C1`, for which the Activity result in the data set on Mus musculus [1] was “Dose-dependent effect”; in the data set with Mus musculus [5], over 170 min; in the data set with Mus musculus [8], over 170 min; in the data set with Mus musculus [10], over 170 min. The half-inhibitory concentration (IC50) in [2] was found to be 407 nM; on Mu-type opioid receptor [13], 0.035 nM. Moreover, the Ka at Mu-type opioid receptor [3] was determined as 515 M⁻¹ s⁻¹. In addition, the AC50 entry in the data set on Mus musculus [4] is reported as “Not Active”. Moreover, the half-life in [6] is 30.9 min. Moreover, the result in the data set with Mus musculus [7], in the data set with Mus musculus [9] and in the data set with Mus musculus [14] was inactive. Further, the Ratio IC50 in the data set filed under Rattus norvegicus is over 1000. The Kd at Mu-type opioid receptor [11] is 0.29 s⁻¹. Further, the result in the data set on Mus musculus [12] was Active.
In the case of `NC(=O)[C@H](Cc1ccccc1)NC(=O)[C@H](Cc1ccccc1)NC(=O)[C@@H]1CCCN1C(=O)[C@@H](N)Cc1ccc(O)cc1` [ENDOMORPHIN 2], the Activity in the data set on Mus musculus [15], in the data set with Mus musculus [16] and with Mus musculus [18] was 50 min each time. Also, the half-life in [6] came out at 4.8 min. Besides, in the data set with Mus musculus [17], the outcome was Active.
Regarding `NC(=O)[C@H](Cc1ccccc1)NC(=O)[C@H](Cc1ccccc1)NC(=O)[C@@H]1CCCCN1C(=O)[C@@H](N)Cc1ccc(O)cc1`, the IC50 was over 1000 nM in data set [2] and 80 nM at Mu-type opioid receptor [13]. For the same compound, the half-life in data set [6] was 6.8 min. The Ratio IC50 in the data set filed under Rattus norvegicus was over 12.5.
On to `NC(=O)[C@H](Cc1ccccc1)NC(=O)[C@H](Cc1c[nH]c2ccccc12)NC(=O)[C@@H]1CCCCN1C(=O)[C@@H](N)Cc1ccc(O)cc1`, for which the IC50 was over 1000 nM in data set [2] and 20.4 nM at Mu-type opioid receptor [13]. Moreover, the half-life in data set [6] was 9.68 min. Further, in the data set filed under Rattus norvegicus, the Ratio IC50 was over 49.
Taken in the same sequence, the figures for `NC(=O)[C@H](Cc1ccccc1)NC(=O)[C@H](Cc1c[nH]c2ccccc12)NC(=O)C1CCN(C(=O)[C@@H](N)Cc2ccc(O)cc2)CC1` (H-Y[Inp]WF-NH2) were 860 nM, 401 nM, 78.5 min and 2.15.
Taken in the same sequence, the figures for `NC(=O)[C@H](Cc1ccccc1)NC(=O)[C@H](Cc1c[nH]c2ccccc12)NC(=O)[C@@H]1CCCN(C(=O)[C@@H](N)Cc2ccc(O)cc2)C1` were over 1000 nM, 3.55 nM, 29.6 min and over 281.
In the case of `NC(=O)[C@H](Cc1ccccc1)NC(=O)[C@H](Cc1ccccc1)NC(=O)[C@@H]1CCCN(C(=O)[C@@H](N)Cc2ccc(O)cc2)C1`, the Activity entry with Mus musculus [1] was “Dose-dependent effect”; in the data set on Mus musculus [5] it was 150 min; in the data set with Mus musculus [8], 150 min; in the data set on Mus musculus [10], 150 min. The results for the 50% inhibitory concentration (IC50) (in [2]; on Mu-type opioid receptor [13]) were over 1000 nM and 0.04 nM, respectively. Further, on Mu-type opioid receptor [3], the Ka was 570 M⁻¹ s⁻¹. Also, the AC50 entry with Mus musculus [4] was “Not Active”. The half-life in [6] stood at 48 min. Moreover, the result in the data set with Mus musculus [7], with Mus musculus [9] and with Mus musculus [14] was inactive. In the data set listed under Rattus norvegicus, the Ratio IC50 was over 1000. Besides, at Mu-type opioid receptor [11], the Kd was determined as 0.55 s⁻¹. Besides, the result in the data set on Mus musculus [17] was Active.
For `NC(=O)[C@H](Cc1ccccc1)NC(=O)[C@H](Cc1c[nH]c2ccccc12)NC(=O)[C@@H]1CCCN1C(=O)[C@@H](N)Cc1ccc(O)cc1` [ENDOMORPHIN-1], in [6], the half-life is 6.02 min.
Take `Cc1cc(O)cc(C)c1C[C@H](N)C(=O)N1CCC[C@@H](C(=O)N[C@@H](Cc2c[nH]c3ccccc23)C(=O)N[C@@H](Cc2ccccc2)C(N)=O)C1`: the IC50 in [2] stood at 89 nM; on Mu-type opioid receptor [13] it was 0.38 nM. For the same compound, in [6], the half-life came to 35.8 min. Further, the Ratio IC50 in the data set filed under Rattus norvegicus was 234.
